OX1R antag-1 = antagonists of human orexin 1 receptor; O43613; CHO/OX1R cells, Fluo-8 calcium fluorescence, orexin A; inhibition, % at 5 µM; hit rate 0.43% among 330,000; AID 434989;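 active = inhibition above its plate's threshold, mean inhibition of all tested compounds on the plate plus 3 SD, cut at about 37% in these data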;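 also: 0% = orexin A challenge wells and 100% = SB-334867-A antagonist wells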
Target sequence (O43613 whole entry, looked up): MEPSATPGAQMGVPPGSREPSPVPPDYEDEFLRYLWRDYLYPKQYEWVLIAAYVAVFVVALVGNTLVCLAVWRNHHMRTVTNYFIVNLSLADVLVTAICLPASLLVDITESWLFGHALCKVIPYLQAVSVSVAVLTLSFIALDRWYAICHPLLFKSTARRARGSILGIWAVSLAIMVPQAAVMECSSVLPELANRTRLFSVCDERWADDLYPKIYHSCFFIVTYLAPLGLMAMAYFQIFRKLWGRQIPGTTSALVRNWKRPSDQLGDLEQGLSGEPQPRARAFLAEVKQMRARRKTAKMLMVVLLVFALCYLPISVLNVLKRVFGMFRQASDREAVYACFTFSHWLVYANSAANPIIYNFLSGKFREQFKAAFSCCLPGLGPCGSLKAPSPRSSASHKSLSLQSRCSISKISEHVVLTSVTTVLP
OX1R antag-2 = OX1R (human) antagonism; OX1R-expressing cells, FRET antagonist read-out; AID 485270; O43613; hit rate 1.8% among 330,000; inhibition, % at 6.6 µM; in the data active = inhibition mostly above about 38%, no sharp cut-off; inactive = mostly below about 40%;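 also: 0% = agonist challenge alone and 100% = reference antagonist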
TRPN1 ag = activates the zebrafish TRPN1 channel; HEK293 zebrafish TRPN1-YFP, Fluo-8 calcium fluorescence; 100% = response to 87 µM carbachol; activation, % at 3 µM; hit rate 0.18% among 220,000; AID 1424;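 active = activation above its plate's cutoff, the mean activation of test wells on that plate plus 3 SD, cut at about 19% in these data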;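 also: 0% = DMSO alone and 100% = 87 µM carbachol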
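Assay system: Zebrafish TRPN1-YFP in HEK293 cells | Incubation: Dye loading 1 h at 37 °C, then 30 min room temperature | Measured by: Kinetic Fluo-8 fluorescence, ex 470-495, em 515-575 nm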
CHO parental Ca = signal in parental CHO cells, OX1R antagonist counter-screen; parental CHO-K1, ATP-induced calcium, Fluo-8 fluorescence; inhibition, % at 5.6 µM; hit rate 0.63% among 330,000; AID 463079;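 active = inhibition above that plate's mean sample inhibition plus 3 SD, cut at about 26% in these data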;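 also: 0% = ATP-challenged DMSO wells and 100% = DMSO wells without ATP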
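Material: parental CHO cells / Compound: single nominal dose of 5.6 µM per compound / Signal: Fluo-8 fluorescence / Replicates: singlicate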
TRPML3 agonist = activates the human TRPML3 channel. HEK293 TRPML3-YFP, Fluo-8 calcium fluorescence; 100% = the carbachol control signal. activation, % at 3 µM. hit rate 0.29% among 220,000. AID 1448;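 active = activation above its plate's cutoff, the mean activation of the plate's test wells plus 3 SD, cut at about 12% in these data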;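 also: 0% = DMSO only wells and 100% = carbachol wells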
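system = HEK293 cells stably carrying human TRPML3-YFP | doses = one concentration, 3 µM nominal, 0.3% DMSO | timing = dye loading 1 h 37 °C then 30 min ambient, 125 s read | detection = Fluo-8 calcium dye fluorescence, ex 470-495, em 515-575 nm | benchmarks = high control carbachol 87 µM, low control DMSO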
An asterisk follows results filed as active; . = not tested or not shown. An excerpt weighted towards active compounds, which were near 2.5% of everything screened.

SMILES | OX1R antag-1 | OX1R antag-2 | TRPN1 ag | CHO parental Ca | TRPML3 agonist
CCOc1ccc(-c2c(=O)n(OCC)c3ccccc3[n+]2[O-])cc1 | -21 | 30 | . | -8 | .
O=C(NNC(=O)c1ccccc1Cl)c1ccccc1Cl | -8 | 4 | 2 | -16 | 1
CC(C)OCCCn1c(=N)c(C(N)=S)cc2c(=O)n3ccccc3nc21 | -34 | 75* | 0 | -24 | -1
COc1ccc(S(=O)(=O)N2CCCC2CNC(=O)C(=O)NCCc2ccccc2)cc1 (centres undefined) | -8 | 39* | . | -16 | .
O=C1C(Nc2ccccc2)=C(NS(=O)(=O)c2ccccc2)C(=O)c2ccccc21 | -12 | 45 | -1 | -30 | 0
Cc1cc(C)c2c(=O)n(CC(=O)NCCCN3CCOCC3)sc2n1 | -11 | 10 | -2 | -8 | 0
CN1C/C(=C\c2ccc(N3CCOCC3)cc2)C(=O)/C(=C/c2ccc(N3CCOCC3)cc2)C1 | 11 | 17 | 10 | 2 | 7
CCOc1ncccc1C(=O)Nc1ccc(C)c(S(=O)(=O)N2CCCCCC2)c1 | 55* | 4 | . | 34* | .
CCOC(=O)NC(=O)/C(C#N)=C\Nc1sccc1C(=O)OC | 33 | 36 | 22* | 21 | 18*
CN(C)c1ccc(NC(=O)/C=C/c2c(Cl)cccc2Cl)cc1 | 9 | 72* | 0 | -4 | 0
COc1ccc(C(=O)NC(=O)CSc2n[nH]c(N)n2)cc1 | -5 | 10 | . | -5 | .
CCOC(=O)c1nn(-c2ccccc2C)c(=O)c2c(N)scc12 | -14 | 9 | 0 | -2 | 1
O=C(c1ccco1)N1CCN(c2ncnc3c2oc2ccccc23)CC1 | 0 | 74* | 1 | -14 | 0
O=C(COC(=O)CN1C(=O)NC2(CCCC2)C1=O)Nc1ccc(C(F)(F)F)cc1[N+](=O)[O-] | -18 | 41* | . | -5 | .
Nc1cc2c(cc1[N+](=O)[O-])OCCOCCOCCO2 | -18 | 29 | 0 | -6 | 0
COc1ccc(N2CCN(C(=O)C3CCN(C(=O)c4ccc([N+](=O)[O-])cc4)CC3)CC2)cc1 | -5 | 51* | . | -2 | .
O=C(CSc1nnc2ccccn12)N1CCc2ccccc21 | -12 | 22 | 0 | -13 | 0
CC(=O)c1cccc(NC(=O)CN(C)S(=O)(=O)c2cccc3nsnc23)c1 | -67 | 44* | . | -20 | .
COc1ccc2oc(C(=O)OCC(=O)NCc3ccccc3OC)c(C)c2c1 | -4 | 11 | . | 56* | .
CS(=O)(=O)c1ccc(C(=O)OCC(=O)NC(=O)C2COc3ccccc3O2)cc1[N+](=O)[O-] (centres undefined) | -4 | 22 | . | -16 | .
CC(C)(C)C1CCC(OCC(O)CN2CCN(c3ccccn3)CC2)CC1 (centres undefined) | -12 | 6 | -2 | -11 | 2
Cc1ccc(C2=C(O)c3ccccc3C(=O)C2=O)cc1 | -12 | 41* | . | -6 | .
CSc1ccc(S(=O)(=O)NCC(=O)OCCOc2ccccc2)cc1[N+](=O)[O-] | -13 | 54* | . | 21 | .
Cc1ccc(-c2noc(CSc3nnc(-c4ccncc4)n3-c3ccc(C)cc3)n2)cc1 | -19 | 4 | -1 | -23 | 0
CCc1cc2cccc(C)c2nc1SCC(=O)c1ccc(NC(C)=O)cc1 | 34 | 53* | 1 | -14 | 0
SMILES | OX1R antag-1 | OX1R antag-2 | TRPN1 ag | CHO parental Ca | TRPML3 agonist
CC(OC(=O)c1c2c(nc3ccccc13)/C(=C\c1ccc3c(c1)OCO3)CCC2)C(=O)Nc1ccc(S(N)(=O)=O)cc1 (centres undefined) | . | . | 28* | . | 22*
Cc1ccc(CNC(=O)CSc2nc(=O)n3cccc(C)c3n2)cc1 | -14 | 7 | . | -16 | .
CC(C)c1ccc(C2=C(O)c3ccccc3C(=O)C2=O)cc1 | -7 | 57 | 2 | -4 | 0
O=C(Nc1ccc(Cl)c(Cl)c1)N1CCC(N2CCCCC2)CC1 | -17 | 9 | 1 | -5 | 1
COc1ccc(CCNS(=O)(=O)CCNC(=O)c2ccc3c(c2)OCO3)cc1OC | -15 | 9 | . | -2 | .
CCN(CC)S(=O)(=O)c1ccc(C(=O)O)cc1 | 7 | 5 | . | -1 | .
O=C(/C=C/c1cccs1)c1ccc(N2CCOCC2)cc1 | 3 | 65* | 3 | -9 | 2
O=[N+]([O-])c1ccc(NC(=S)NCCc2ccc(F)cc2)cc1 | 48* | 65* | 11 | 34* | 6
Cc1nc2ccccc2n1Cc1ccc(Cl)cc1 | 4 | 43 | . | 31* | .
CCOC(=O)CCCNc1ccc([N+](=O)[O-])cc1[N+](=O)[O-] | -6 | 71* | 0 | 5 | 0
COc1ccc(CCn2c(=N)c(C(=O)NCC3CCCO3)cc3c(=O)n4cccc(C)c4nc32)cc1 (centres undefined) | -38 | 35* | . | -17 | .
CN1CCN(CCNC(=O)c2ccc3nc(-c4ccc(F)cc4)c(-c4ccc(F)cc4)nc3c2)CC1 | -31 | 7 | . | -22 | .
O=C(NNS(=O)(=O)c1ccc(F)cc1F)C1Cc2c(ccc3ccccc23)O1 (centres undefined) | 51* | 27 | 4 | 42* | 3
CC1(C)CCN2CCC(C)(C)c3c(O)ccc1c32 | 41* | 14 | . | 38* | .
O=[N+]([O-])c1cc(NCCO)c(N2CCCCCC2)c2nonc12 | -21 | 46* | . | -4 | .
CC(OC(=O)c1ccccc1O)C(=O)Nc1cccc(Cl)c1 (centres undefined) | -20 | 17 | 0 | 1 | 1
COc1ccc(NC(=O)c2cccc(OC(F)F)c2)cc1Cl | 20 | 15 | 0 | -10 | 0
O=C(COc1cccc(C(F)(F)F)c1)Nc1nnc(C2CC2)s1 | -17 | 5 | . | -14 | .
O=C(Nc1ccnn1C1CCN(C(=O)c2cnsn2)CC1)c1cccc(F)c1 | -7 | 9 | . | -14 | .
O=C(NCCCN1CCOCC1)C(=O)N/N=C/c1cccc2ccccc12 | 0 | 49* | 0 | -31 | 0
CCOCCCn1c(=S)[nH]c2cc(C(=O)NCc3ccc(F)cc3)ccc2c1=O | -10 | 17 | . | -2 | .
Cc1cc(C)n2nc(SCC(=O)Nc3ccc(F)cc3[N+](=O)[O-])nc2n1 | -19 | 29* | . | -14 | .
COc1ccc(C(=O)Cn2cnc3ccc(Cl)cc3c2=O)cc1F | -25 | 19 | . | 22 | .
O=[N+]([O-])c1ccc(Cl)c(NC2=NCCCCC2)c1 | 9 | 20 | . | -11 | .
COC(=O)C1OC(OC2CC[C@]3(C)C(CC[C@@]4(C)[C@@H]3CC=C3[C@@H]5CC(C)(C)CC[C@]5(C(=O)OC5OC(CO)C(O)C(O)C5O)CC[C@]34C)C2(C)C)C(O)C(O)C1O[C@H]1OCC(O)C(O)C1O (some centres undefined) | 16 | -3 | . | -5 | .
Cc1cccc2c1-c1sc(C(=O)Nc3cccnc3)cc1CO2 | 34 | 56* | . | -28 | .
CCOc1ccc(NC(=O)CSCc2cnn(-c3ccccc3)c2-n2cccc2)cc1 | -37 | 76* | -2 | -12 | 0
COc1ccc(C(=O)c2ccc([N+](=O)[O-])cc2)cc1S(=O)(=O)N1CCC(C(=O)O)CC1 | -14 | 53* | . | -4 | .
O=C(O)c1[nH]c2ccc(Cl)cc2c1CC(=O)N1CCN(c2ccccc2)CC1 | 12 | 19 | -2 | 44* | 1
COc1cc(/C=C/C(=O)NC(=O)c2ccccc2O)ccc1O | -16 | 67* | . | -15 | .
